From PMC3920694 (Iranian Journal of Pharmaceutical Research : IJPR, 2013)
Like-named read-outs stand apart in the source and are kept apart here.

Experiments:
[1] = tested on: K562 (Human chronic myelogenom leukemia); assay: LDH assay cytotoxicity, K562; assay type: cell-based; conditions: K562, read-out: IC50 K562
[2] = tested on: Hela (Human cervix carcinoma); assay: LDH assay cytotoxicity, Hela; assay type: cell-based; conditions: read-out: IC50 Hela
[3] = tested on: Jurkat (Human Acute T-cell leukemia); assay: cells; assay type: cell-based; conditions: read-out: IC50 Jurkat
[4] = tested on: HT29 (Human colon carcinoma); assay: LDH assay cytotoxicity, HT29; assay type: cell-based; conditions: HT-29, read-out: IC50 HT29
[5] = tested on: HepG2 (Human hepatocyte cancer cell line); assay: LDH assay cytotoxicity, HepG2; assay type: cell-based; conditions: HepG2, read-out: IC50 HepG2
[6] = tested on: PC3 (Human prostate adenocarcinoma); assay: LDH assay cytotoxicity, PC3; assay type: cell-based
[7] = tested on: HUVEC (Human umbilical vein endothelial cell); assay: LDH assay cytotoxicity, HUVEC; assay type: cell-based; conditions: read-out: IC50 HUVEC
[8] = tested on: HL60 (Human promylocyteic leukemia); assay: LDH assay cytotoxicity, HL60; assay type: cell-based; conditions: HL-60, read-out: IC50 HL60
[9] = tested on: leukemia cell lines (HL60, K562 and Jurkat); assay: Trypan blue exclusion, leukemia cell lines; assay type: cell-based, Human; conditions: 48 h; compared with structural isomer A; Figures 7-9
[10] = tested on: MCF7 (Human breast adenocarcinoma); assay: LDH assay cytotoxicity, MCF7; assay type: cell-based
[11] = tested on: cancer cell lines (PC3, HT29, Hela, HL60, Jurkat, K562, MCF7, HepG2); assay: LDH assay cytotoxicity, span over the eight cancer cell lines; assay type: cell-based; conditions: Homo sapiens, read-out: IC50 on cancer cell lines (range over the eight lines)
Outline: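 Cells grown in DMEM with 10% FBS and penicillin/streptomycin at 37°C, 5% CO2. Test compound at 1, 5, 10, 25, 50 and 100 μM for 24 and 48 h. Medium transferred and mixed with LDH reagent plus catalyst (1:45), 30 min in the dark at room temperature. Absorbance read at 490 nm with 630 nm background subtraction. Cell-free medium served as negative control.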

[12] = tested on: PC3 (Human prostate adenocarcinoma); assay: Trypan blue exclusion, PC3; assay type: cell-based; conditions: 48 h; Figure 4
Outline: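 Cells kept in DMEM with 10% FBS and antibiotics at 37°C, 5% CO2. About 0.75 × 10^5 cells/mL were seeded in 6-well plates and exposed to test compound at several concentrations for 48 h. Cells were then collected, resuspended in 0.4% trypan blue, and unstained cells counted by inverted microscopy. Percent viability was expressed relative to a temozolomide reference control.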

[13] = Homo sapiens, read-out: IC50 PC3, LDH assay, incubation 24 and 48 h described

SMILES | IC50 [1] | IC50 [2] | IC50 [3] | IC50 [4] | IC50 [5] | IC50 [6, 13] | IC50 [7] | IC50 [8] | effectiveness on leukemia cell lines (HL60, K562 and Jurkat) by trypan blue exclusion [9] | IC50 ([10]; read-out: IC50 MCF7, LDH assay, incubation 24 and 48 h described) | IC50 [11] | IC50 ([6]; read-out: IC50 PC3, LDH assay, incubation 24 and 48 h described) | cytotoxic activity on PC3 by trypan blue exclusion [12] | IC50 ([10]; Homo sapiens, MCF7, read-out: IC50 MCF7) | IC50 ([6]; Homo sapiens, read-out: IC50 PC3)
O=[N+]([O-])c1ccc(N=NNc2cccc(O)c2)cc1 [A, 1-(4-nitrophenyl)-3-(3-hydroxyphenyl)triazene] | 2100 ± 700 nM | 8.87 ± 2.1 µM | 1200 ± 400 nM | 2.82 ± 0.49 µM | 1120 ± 300 nM | 1240 ± 200 nM | 4.4 ± 1.31 µM | 2300 ± 510 nM |  |  |  |  |  |  | 
O=[N+]([O-])c1ccc(N=NNc2ccccc2O)cc1 [B, 1-(4-nitrophenyl)-3-(2-hydroxyphenyl)triazene] | 1130 ± 670 nM | 4.2 ± 1.4 µM | 1050 ± 980 nM | 3.37 ± 1.65 µM | 1890 ± 780 nM | 3290 ± 1300 nM | 3.22 ± 1.1 µM | 1360 ± 340 nM | more effective |  |  |  |  |  | 
CCOc1ccccc1N=NNc1ccccc1OCC [C, 1,3-bis(2-ethoxyphenyl)triazene] | 1660 ± 800 nM | 2.54 ± 1.2 µM | 1690 ± 1020 nM | 2.55 ± 1.33 µM | 3330 ± 1300 nM | 590 nM | 12.6 ± 2.8 µM | 2620 ± 960 nM |  | 590 ± 120 nM | 0.56 to 3.33 µM | 560 ± 200 nM | high |  | 
N#Cc1ccccc1N=NNc1ccccc1C#N [D, 1,3-bis (2-cyanophenyl) triazene] | 1040 ± 380 nM | 2.39 ± 1.35 µM | 1440 ± 710 nM | 2.03 ± 1.05 µM | 1490 ± 420 nM | 1040 ± 110 nM | 1.14 ± 0.4 µM | 1340 ± 440 nM |  |  |  |  |  |  | 
O=[N+]([O-])c1ccc(N=NNCCO)cc1 [E, 1-(4-nitrophenyl)-3-(2-hydroxyethyl)triazene] | 9870 ± 2080 nM | 15.5 ± 3.01 µM | 4500 ± 1670 nM | 8.25 ± 2.2 µM | 4200 ± 1200 nM | 3000 ± 1010 nM | 5.05 ± 1.8 µM | 2810 ± 990 nM |  |  | 3 to 15.5 µM |  |  |  | 
COc1ccccc1N=NNc1ccccc1OC [F, 1,3-Bis(2-methoxyphenyl)triazene] | 1660 ± 490 nM | 6.85 ± 2.8 µM | 1610 ± 900 nM | 2.26 ± 1.52 µM | 1450 ± 650 nM | 7000 ± 2200 nM | 4.59 ± 1.76 µM | 1300 ± 500 nM |  |  |  |  |  |  | 
c1ccc(N=NNc2ccccc2)cc1 [G, 1,3-diphenyltriazene] | 6330 ± 2410 nM | 4.88 ± 1.5 µM | 5530 ± 1440 nM | 9.4 ± 2.3 µM | 3940 ± 1450 nM |  | 7.43 ± 2.1 µM | 3400 ± 1960 nM |  |  |  |  |  | 1570 ± 340 nM | 4130 ± 1800 nM
Cn1nnc2c(C(N)=O)ncn2c1=O [TMZ, Temozolomide, reference compound] | 3820 ± 1600 nM | 8.88 ± 2.2 µM | 2070 ± 1340 nM | 17.2 ± 3.2 µM | 2590 ± 1300 nM | 1390 ± 690 nM | 4.85 ± 1.78 µM | 3540 ± 1560 nM |  |  |  |  |  |  | 
